Among the data in ChEMBL document CHEMBL1138754, “Synthesis of taxoids with improved cytotoxicity and solubility for use in tumor-specific delivery” (J Med Chem, 2004) are IC50 and solubility values, retold here.

≈ marks a conversion by molar mass, not a printed value.

Data set [1] concerns A549. Nature of the data set: In vitro inhibitory concentration that inhibits 50% of the growth of A549 non small cell lung carcinoma cell line after 72 hr of drug exposure. The class given is functional, cell-based. The settings on record: Homo sapiens, A549, 72 h.
A short description of data set [2]: Solubility in 10% DMA (expressed as mean of 3 determinations). The class given is physicochemical. The conditions noted are these: read-out: S. The essentials: (§1)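 200 μg of taxane was dissolved in 50 µL of organic solvent (DMA, DMSO or ethanol), then diluted to 500 µL (10% organic) with conjugation buffer: 0.1 M potassium phosphate, 1 mM EDTA, pH 6.5. The mixture was vortexed and centrifuged, and the taxane concentration in the supernatant was measured spectrophotometrically.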

A short description of data set [3]: Solubility in 10% DMSO(expressed as mean of 3 determinations). Type of data set: physicochemical. The conditions noted are these: read-out: S. The essentials: as §1
Data set [4] in a line: Solubility in 10% Ethanol (expressed as mean of 3 determinations). The class given is physicochemical. The settings on record: read-out: S. A digest of the protocol:
as §1

Data set [5] deals with MCF7. Nature of the data set: In vitro inhibitory concentration that inhibits 50% of the growth of MCF-7 human breast cell carcinoma cell line after 72 hr of drug exposure. The class given is functional, cell-based. The conditions noted are these: MCF7, 72 h.
A further data set concerns Breast carcinoma cell. Nature of the data set: Inhibitory concentration that inhibits 50% of the growth of LCC6/P9 human breast cell carcinoma cell line after 72 hr of drug exposure. Type of data set: functional, cell-based.
The nature of data set [6]: Solubility in 10% DMA(expressed as mean of 3 determinations). Type of data set: physicochemical. The conditions noted are these: read-out: S. A digest of the protocol:
as §1

Data set [7] concerns MCF7. Nature of the data set: Inhibitory concentration that inhibits 50% of the growth of MCF-7 human breast cell carcinoma cell line after 72 hr of drug exposure. (Table 3). Type of data set: functional, cell-based. The settings on record: MCF7, 72 h.
The subject of a further data set is NCI/ADR-RES. Nature of the data set: Inhibitory concentration that inhibits 50% of the growth of NCI ADR RES human […] cell carcinoma cell line after 72 h of drug exposure. Type of data set: functional, cell-based.
The subject of the next data set is MDR. Nature of the data set: Inhibitory concentration that inhibits 50% of the growth of LGM MDR human breast cell carcinoma cell line after 72 hr of drug exposure. Type of data set: functional, cell-based.
The nature of data set [8]: Inhibitory concentration that inhibits 50% of the growth of Namalwa MDR Burkitts lymphoma MDR cell carcinoma cell line after 72 hr of drug exposure. The settings on record: Homo sapiens. Type of data set: functional, cell-based.
Data set [9] is described as follows: Inhibitory concentration that inhibits 50% of the growth of Namalwa Burkitts lymphoma cell carcinoma cell line after 72 hr of drug exposure. The class given is functional, cell-based. The conditions noted are these: Homo sapiens.
The test system of data set [10] is A549. Nature of the data set: In vitro inhibitory concentration that inhibits 50% of the growth of A549 non small cell lung carcinoma cell line after 72 hr of drug exposure. (IC50 based on 2 separate determinations). The class given is functional. The conditions noted are these: Homo sapiens, A549, 72 h.
The subject of data set [11] is MCF7. Nature of the data set: In vitro inhibitory concentration that inhibits 50% of the growth of MCF-7 human breast cell carcinoma cell line after 72 hr of drug exposure. (IC50 based on 2 separate determinations). Type of data set: functional. The settings on record: MCF7, 72 h.
Data set [12] is described as follows: Solubility in 10% DMSO (expressed as mean of 3 determinations). Type of data set: physicochemical. The conditions noted are these: read-out: S. A digest of the protocol:
as §1

For the compound `COc1ccc(OC)c(C(=O)O[C@H]2C3[C@](C)(C(=O)[C@H](O)C4=C(C)[C@@H](OC(=O)[C@H](O)[C@H](C=C(C)C)NC(=O)OC(C)(C)C)C[C@]2(O)C4(C)C)C(OC(=O)CCSSC)C[C@H]2OC[C@@]32OC(C)=O)c1` (stereo partly specified), the IC50 – broadly, the midpoint of a concentration-inhibition curve – in the data set on A549 [1] stood at 0.13 nM; in the data set with MCF7 [5], 0.07 nM. Also, the solubility came out at 10 µg/mL (≈ 10.2 µM) in data set [2], 4 µg/mL (≈ 4.08 µM) in data set [3] and 2 µg/mL (≈ 2.04 µM) in [4].

For `COc1ccc(OC)c(C(=O)O[C@H]2C3[C@](C)(C(=O)[C@H](OC(=O)CCSSC)C4=C(C)[C@@H](OC(=O)[C@H](O)[C@H](C=C(C)C)NC(=O)OC(C)(C)C)C[C@]2(O)C4(C)C)C(O)C[C@H]2OC[C@@]32OC(C)=O)c1` (stereo partly specified), the half-inhibitory concentration (IC50) was determined as 0.09 nM with A549 [1]; 1 nM in the data set on Breast carcinoma cell; 0.4 nM with MCF7 [7]; 15 nM in the data set with NCI/ADR-RES; 0.05 nM in the data set on MCF7 [5]; 4 nM with MDR. Further, the half-maximal inhibitory concentration (IC50) in data set [8] came to 0.65 nM; in [9] it was 0.53 nM. Moreover, the results for the solubility in data set [3], in data set [6] and in data set [4] were 14 µg/mL (≈ 14.3 µM), 8 µg/mL (≈ 8.16 µM) and 10 µg/mL (≈ 10.2 µM), respectively.

With `CSSCCC(=O)O[C@H]1C(=O)[C@]2(C)C(O)C[C@H]3OC[C@@]3(OC(C)=O)C2[C@H](OC(=O)c2ccccc2)[C@]2(O)C[C@H](OC(=O)[C@H](O)[C@H](C=C(C)C)NC(=O)OC(C)(C)C)C(C)=C1C2(C)C` (stereo partly specified), the IC50 in the data set with A549 [1] was determined as 0.8 nM; in the data set on MCF7 [5], 1 nM.

Turning to `COc1ccc(OC)c(C(=O)O[C@H]2C3[C@](C)(C(=O)[C@H](OC(=O)CCOCCOCCOCCOCCSSC)C4=C(C)[C@@H](OC(=O)[C@H](O)[C@H](C=C(C)C)NC(=O)OC(C)(C)C)C[C@]2(O)C4(C)C)C(O)C[C@H]2OC[C@@]32OC(C)=O)c1` (stereo partly specified), the IC50 came out at 0.29 nM in the data set with A549 [1]; 1.6 nM with Breast carcinoma cell; 0.5 nM with MCF7 [7]; 19 nM with NCI/ADR-RES; 0.06 nM with MCF7 [5]; 18 nM in the data set on MDR. For the same compound, the IC50 in data set [8] was determined as 0.9 nM; in data set [9], 0.45 nM. In addition, the solubility came to 82 µg/mL (≈ 70.9 µM) in data set [3], 79 µg/mL (≈ 68.3 µM) in [6] and 55 µg/mL (≈ 47.6 µM) in data set [4].

On to `CSSCCN1CCN(C(=O)O[C@H]2C(=O)[C@]3(C)C(O)C[C@H]4OC[C@@]4(OC(C)=O)C3[C@H](OC(=O)c3ccccc3)[C@]3(O)C[C@H](OC(=O)[C@H](O)[C@H](C=C(C)C)NC(=O)OC(C)(C)C)C(C)=C2C3(C)C)CC1` (stereo partly specified), for which the IC50 in the data set with A549 [1] was 1.1 nM; with MCF7 [5], 1 nM.

In the case of `COc1ccc(OC)c(C(=O)O[C@H]2C3[C@](C)(C(=O)[C@H](OC(=O)CCOCCOCCOCCOCCOCCOCCOCCOCCOCCOCCSSC)C4=C(C)[C@@H](OC(=O)[C@H](O)[C@H](C=C(C)C)NC(=O)OC(C)(C)C)C[C@]2(O)C4(C)C)C(O)C[C@H]2OC[C@@]32OC(C)=O)c1` (stereo partly specified), the solubility in data set [2] was 97 µg/mL (≈ 68.3 µM); in data set [3], 110 µg/mL (≈ 77.4 µM); in data set [4], 127 µg/mL (≈ 89.4 µM). The IC50 was 1.1 nM with A549 [10] and 0.58 nM with MCF7 [11].

`COc1ccc(OC)c(C(=O)O[C@H]2C3[C@](C)(C(=O)[C@H](OC(=O)N4CCN(CCSSC)CC4)C4=C(C)[C@@H](OC(=O)[C@H](O)[C@H](C=C(C)C)NC(=O)OC(C)(C)C)C[C@]2(O)C4(C)C)C(O)C[C@H]2OC[C@@]32OC(C)=O)c1` (stereo partly specified): the concentration for half-maximal inhibition (IC50) with A549 [1] came to 0.3 nM; in the data set with MCF7 [5] it was 0.039 nM. For the same compound, the solubility in data set [2] was 26 µg/mL (≈ 24.4 µM); in data set [3] it was 26 µg/mL (≈ 24.4 µM); in data set [4], 32 µg/mL (≈ 30.1 µM).

As to `COc1ccc(OC)c(C(=O)O[C@H]2C3[C@](C)(C(=O)[C@H](O)C4=C(C)[C@@H](OC(=O)[C@H](O)[C@H](C=C(C)C)NC(=O)OC(C)(C)C)C[C@]2(O)C4(C)C)C(OC(=O)CCOCCOCCOCCOCCSSC)C[C@H]2OC[C@@]32OC(C)=O)c1` (stereo partly specified), the results for the solubility in data set [2], in [4] and in data set [12] were 11 µg/mL (≈ 9.51 µM), 13 µg/mL (≈ 11.2 µM) and 17 µg/mL (≈ 14.7 µM), respectively. Besides, the IC50 with A549 [10] amounted to 1 nM; with MCF7 [11], 0.32 nM.
